Experiment [1] relates to Escherichia coli. Kind of experiment: Minimum inhibitory concentration against Escherichia coli (Vogel). Type of experiment: functional. The procedure, abridged:
(§1)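 Serial twofold tube dilution in tryptose phosphate broth. Each compound was prepared as a 1000 μg/mL aqueous stock and diluted in double-strength broth, then 2×10^5 cells were added. Tubes were incubated aerobically at 37 °C for 24 h. The MIC was taken as the lowest concentration with no visible growth.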

The next experiment has as its system Klebsiella pneumoniae. Kind of experiment: Minimum inhibitory concentration against Klebsiella pneumonia 39645. Type of experiment: functional. Summed up: as §1
Experiment [2] deals with Pseudomonas aeruginosa. Kind of experiment: Compound is evaluated for the antimicrobial minimum inhibitory concentration against Pseudomonas aeruginosa MGH-1. Type of experiment: functional.
The subject of experiment [3] is Streptococcus mutans. Put plainly: Compound is evaluated for minimum plaque inhibitory concentration using a standard test organism, Streptococcus mutans OMZ-61. Type of experiment: functional. Summed up:
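S. mutans OMZ-61 in pH 7.0 beef extract–trypticase medium with 0.5% sucrose. Sterile ceramic hydroxylapatite plates got two 1-min soaks in 0.1–0.001% compound, each followed by 1-min air-drying, then a 5-min water rinse. Plates were put in inoculated medium at 37 °C anaerobically for 24 h. The cycle was repeated for a second 24 h. Plaque was stained with 1% FD&C Red No. 3. Value is the lowest concentration completely preventing plaque.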

Experiment [4] relates to Staphylococcus aureus. Put plainly: Compound is evaluated for the antimicrobial minimum inhibitory concentration against Staphylococcus aureus (Smith). Type of experiment: functional. The procedure, abridged: as §1
For experiment [5], the system named is Proteus mirabilis. Put plainly: Compound is evaluated for the antimicrobial minimum inhibitory concentration against Proteus mirabilis MGH-1. Type of experiment: functional. The procedure, abridged:
as §1

A further experiment has as its system Actinomyces viscosus. Kind of experiment: Compound is evaluated for minimal bactericidal concentration against plaque formation for Actinomyces viscosus. Type of experiment: functional, organism-based. The procedure, abridged:
(§2)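 Preformed in vitro plaques of S. mutans NCTC 10449 or A. viscosus M-100 were grown on ceramic hydroxylapatite under anaerobic conditions at 37 °C in sucrose-supplemented medium. Plaques were immersed for 30 min at 37 °C in compound at 0.3–20 mM, rinsed, and moved to broth containing bromocresol purple. Kill was judged by no acid production, no turbidity increase and no growth on plating at 48 h. Plaques were run in quadruplicate.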

Experiment [6] has as its system Escherichia coli. Put plainly: Antimicrobial minimum inhibitory concentration against Escherichia coli AB1932-1. Type of experiment: functional. Summed up: as §1
Experiment [7] deals with Escherichia coli. Put plainly: Antimicrobial minimum inhibitory concentration against Escherichia coli 100/B22. Type of experiment: functional. The procedure, abridged:
as §1

The test system of experiment [8] is Proteus mirabilis. Kind of experiment: Minimum antimicrobial inhibitory concentration against Proteus mirabilis MGH-1. Type of experiment: functional. The procedure, abridged:
as §1

For experiment [9], the system named is Pseudomonas aeruginosa. Kind of experiment: Minimum antimicrobial inhibitory concentration against Pseudomonas aeruginosa MGH-2. Type of experiment: functional. The procedure, abridged:
as §1

Experiment [10] concerns Staphylococcus aureus. Kind of experiment: Minimum antimicrobial inhibitory concentration against Staphylococcus aureus. Type of experiment: functional. The procedure, abridged: as §1
The subject of experiment [11] is Streptococcus mutans. Put plainly: Compound is evaluated for minimal bactericidal concentration against plaque formation for Streptococcus mutans. Type of experiment: functional, organism-based. Summed up:
as §2

The test system of experiment [12] is Streptococcus mutans. Put plainly: Minimum plaque inhibitory concentration using a standard test organism, Streptococcus mutans OMZ-61. Type of experiment: functional, organism-based. Summed up:
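Ceramic hydroxylapatite plates were soaked twice for 1 min each in compound at […] (aqueous), air-dried and rinsed, then hung in sucrose beef-extract medium (pH 7.0) inoculated with late-log S. mutans OMZ-61. Incubation was anaerobic at 37 °C for 24 h, and treatment plus reinoculation were repeated for a second 24 h. Plaque was stained with 1% FD&C Red No. 3 and scored visually. The value is the lowest concentration giving no plaque while medium growth matched control.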

The nature of experiment [13]: Compound is evaluated for stain index. Type of experiment: functional. Summed up:
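Ratio of the minimum concentration staining a plaque-free ceramic hydroxylapatite plate to the minimum plaque-inhibiting concentration, both run under the same conditions. Plates got two 1-min soaks (0.1–0.001%), each followed by air-drying, then a water rinse. They were then held 24 h anaerobically at 37 °C in sucrose beef-extract medium, with or without S. mutans OMZ-61, repeated once. Staining was 1-min 1% FD&C Red No. 3, scored visually.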

Broadly, the MIC is the least concentration at which growth counts as inhibited. Read a high MIC as weaker potency. With `Br.Br.N=c1ccn(CCCCn2ccc(=N)cc2)cc1`, the MIC in the experiment on Escherichia coli [1] was 500 µg/mL; in the experiment with Klebsiella pneumoniae it was greater than 500 µg/mL; with Pseudomonas aeruginosa [2], greater than 500 µg/mL; against Staphylococcus aureus [4], 125 µg/mL; with Proteus mirabilis [5], greater than 500 µg/mL. In addition, the “Min plague Inhibitory” value in the experiment with Streptococcus mutans [3] is greater than 1%.

As to `Br.Br.CCCCCCCCCN=c1ccn(CCCCCCCCCn2ccc(=NCCCCCCCCC)cc2)cc1`, the values for the Concentration in the experiment with Actinomyces viscosus, with Streptococcus mutans [11] and in the experiment on Streptococcus mutans [12] were 1.37 mM, 1.37 mM and 0.004%, respectively. In addition, the MIC against Escherichia coli [6] came out at 3.9 µg/mL; against Escherichia coli [1], 2 µg/mL; against Escherichia coli [7] it was 2 µg/mL; against Klebsiella pneumoniae it was 3.9 µg/mL; in the experiment on Proteus mirabilis [8], 3.9 µg/mL; in the experiment with Pseudomonas aeruginosa [9], 3.9 µg/mL. In addition, the MIC in the experiment on Staphylococcus aureus [10] came to 2 µg/mL. In experiment [13], the Stain index turned out to be 1.

As to `Br.Br.CCCCCCCCN=c1ccn(CCCCCCCCCCCCCCn2ccc(=NCCCCCCCC)cc2)cc1`, the Concentration in the experiment on Actinomyces viscosus was 2.6 mM; with Streptococcus mutans [11], 1.3 mM; in the experiment on Streptococcus mutans [12], 0.005%. The MIC is 3.9 µg/mL in the experiment on Escherichia coli [6]; 7.8 µg/mL against Escherichia coli [1]; 3.9 µg/mL against Escherichia coli [7]; 7.8 µg/mL in the experiment on Klebsiella pneumoniae; 3.9 µg/mL in the experiment with Proteus mirabilis [8]; 3.9 µg/mL with Pseudomonas aeruginosa [9]. In the experiment on Staphylococcus aureus [10], this compound showed an MIC of 1 µg/mL. For the same compound, the Stain index in experiment [13] worked out at 2.

On to `Br.Br.CCCCCCCCCN=c1ccn(CCCCCCCCn2ccc(=NCCCCCCCCC)cc2)cc1`, for which the Concentration is 2.5 mM in the experiment with Actinomyces viscosus, 2.5 mM with Streptococcus mutans [11] and 0.004% in the experiment on Streptococcus mutans [12]. The MIC against Escherichia coli [6] was 2 µg/mL; in the experiment with Escherichia coli [1] it was 3.9 µg/mL; in the experiment with Escherichia coli [7], 2 µg/mL; in the experiment with Klebsiella pneumoniae, 2 µg/mL; with Proteus mirabilis [8], 3.9 µg/mL; against Pseudomonas aeruginosa [9], 7.8 µg/mL. In addition, in the experiment on Staphylococcus aureus [10], it took 1 µg/mL to inhibit growth (MIC). The Stain index in experiment [13] worked out at 1.

For the origin of these results see ChEMBL document CHEMBL1122519, “Bispyridinamines: a new class of topical antimicrobial agents as inhibitors of dental plaque” (1984).
